Reference: ChEMBL document CHEMBL3526048, “In vitro metabolism of rivoglitazone, a novel peroxisome proliferator-activated receptor γ agonist, in rat, monkey, and human liver microsomes and freshly isolated hepatocytes” (Drug Metab Dispos, 2011)

Experiments:
[1] = Drug level in cynomolgus monkey liver microsomes treated with [14C]-rivoglitazone at 20 uM after 2 to 4 hrs by radio-HPLC/LC-MS/MS analysis in presence of UDPGA, UDPGA/SAM and NADPH-generating system; type: ADME, Macaca fascicularis
[2] = Drug metabolism in monkey hepatocytes assessed as formation of 2-amino-3-((1-carboxy-2-(4-((6-methoxy-1-methyl-1H-benzo[d]imidazol-2-yl)methoxy)phenyl)ethyl)disulfanyl)propanoic acid at 30 uM after 3 hrs by radio-HPLC/LC-MS/MS analysis; details: cynomolgus monkey
[3] = molecular target: T1, UDP-glucuronosyltransferase 2B15 (Homo sapiens, UniProt P54855); assay: Activity of human UGT2B15 expressed in microsomes isolated from baculovirus infected insect cell assessed as enzyme-mediated 2-mercapto-3-(4-((6-methoxy-1-methyl-1H-benzo[d]imidazol-2-yl)methoxy)phenyl)propanoic acid formation at 20 uM after 4 hrs by radio-HPLC/LC-MS/MS analysis in presence of UDPGA; type: ADME
T1 sequence (P54855 whole entry): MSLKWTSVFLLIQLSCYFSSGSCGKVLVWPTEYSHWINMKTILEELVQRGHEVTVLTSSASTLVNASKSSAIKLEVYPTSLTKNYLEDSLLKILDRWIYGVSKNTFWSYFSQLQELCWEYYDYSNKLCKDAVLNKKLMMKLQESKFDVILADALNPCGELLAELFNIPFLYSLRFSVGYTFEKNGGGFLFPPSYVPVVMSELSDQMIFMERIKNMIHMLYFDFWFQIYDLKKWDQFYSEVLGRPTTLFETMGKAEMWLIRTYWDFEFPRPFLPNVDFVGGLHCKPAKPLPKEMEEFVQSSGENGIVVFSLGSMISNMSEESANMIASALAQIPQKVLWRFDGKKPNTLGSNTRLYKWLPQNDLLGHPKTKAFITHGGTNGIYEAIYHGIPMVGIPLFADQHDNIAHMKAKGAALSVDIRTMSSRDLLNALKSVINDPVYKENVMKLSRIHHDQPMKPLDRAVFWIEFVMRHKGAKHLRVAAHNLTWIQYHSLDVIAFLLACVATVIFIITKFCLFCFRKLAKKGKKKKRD

Cytochrome P450 3A4 = Cytochrome P450 3A4 (Homo sapiens, UniProt P08684); assay: Activity of human CYP3A4 expressed in microsomes isolated from baculovirus infected insect cell assessed as enzyme-mediated 5-(4-((6-hydroxy-1-methyl-1H-benzo[d]imidazol-2-yl)methoxy)benzyl)thiazolidine-2,4-dione formation at 20 uM after 2 hrs by radio-HPLC/LC-MS/MS analysis in presence of NADPH-generating system and NADPH-generating system/SAM; type: ADME
Chain of Cytochrome P450 3A4 (P08684 whole entry): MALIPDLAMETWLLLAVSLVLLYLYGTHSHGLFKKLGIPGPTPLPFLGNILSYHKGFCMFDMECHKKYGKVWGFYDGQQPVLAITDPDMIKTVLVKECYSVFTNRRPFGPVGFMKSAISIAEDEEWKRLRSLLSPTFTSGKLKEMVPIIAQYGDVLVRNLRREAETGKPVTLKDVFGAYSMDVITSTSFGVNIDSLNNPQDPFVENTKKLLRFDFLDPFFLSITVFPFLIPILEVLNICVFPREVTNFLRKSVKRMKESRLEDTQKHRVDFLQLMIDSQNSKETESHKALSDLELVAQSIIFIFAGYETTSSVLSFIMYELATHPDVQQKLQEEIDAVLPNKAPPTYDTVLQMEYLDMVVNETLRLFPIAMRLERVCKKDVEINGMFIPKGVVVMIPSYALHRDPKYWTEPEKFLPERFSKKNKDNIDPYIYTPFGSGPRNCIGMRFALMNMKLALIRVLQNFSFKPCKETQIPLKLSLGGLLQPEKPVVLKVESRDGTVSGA

Cytochrome P450 2C19 [4] = molecular target: T2, Cytochrome P450 2C19 (Homo sapiens, UniProt P33261); assay: Activity of human CYP2C19 expressed in microsomes isolated from baculovirus infected insect cell assessed as enzyme-mediated 2-((4-((2,4-dioxothiazolidin-5-yl)methyl)phenoxy)methyl)-1-methyl-1H-benzo[d]imidazol-6-yl hydrogen sulfate formation at 20 uM after 2 hrs by radio-HPLC/LC-MS/MS analysis; type: ADME
T2 sequence (P33261 whole entry): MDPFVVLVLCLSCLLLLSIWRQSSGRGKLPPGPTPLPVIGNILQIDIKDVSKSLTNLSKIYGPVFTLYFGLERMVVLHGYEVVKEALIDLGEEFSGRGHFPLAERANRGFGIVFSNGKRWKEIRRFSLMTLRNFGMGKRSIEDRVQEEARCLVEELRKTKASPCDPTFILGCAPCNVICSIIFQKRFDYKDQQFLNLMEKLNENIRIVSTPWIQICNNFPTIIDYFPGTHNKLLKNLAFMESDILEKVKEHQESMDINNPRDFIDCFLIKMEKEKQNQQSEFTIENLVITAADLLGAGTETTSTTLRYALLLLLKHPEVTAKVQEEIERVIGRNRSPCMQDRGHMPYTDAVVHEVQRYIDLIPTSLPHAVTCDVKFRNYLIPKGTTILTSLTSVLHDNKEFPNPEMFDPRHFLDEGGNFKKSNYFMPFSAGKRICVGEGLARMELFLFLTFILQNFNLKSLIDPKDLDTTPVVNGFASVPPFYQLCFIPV
Procedure, shortened: (§1)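 Baculovirus/insect-cell microsomes expressing single human CYPs, 1 mg/ml protein, with 50 mM potassium phosphate (pH 7.4) or 100 mM Tris-HCl (pH 7.5). NADPH-generating system: 2 mM NADP⁺, 20 mM glucose 6-phosphate, 2 units/ml G6PDH, 10 mM MgCl₂. [¹⁴C]rivoglitazone at 20 μM, 2 h at 37°C with shaking. Control used insect-cell control supersomes. Stopped with acetonitrile; supernatant concentrated under nitrogen; metabolites analysed by radio-HPLC, LC-MS and LC-MS/MS.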

[5] = Drug metabolism in cynomolgus monkey liver microsomes assessed as formation of 2-hydroxy-3-(4-((6-methoxy-1-methyl-1H-benzo[d]imidazol-2-yl)methoxy)phenyl)propanamide at 20 uM after 2 hrs by radio-HPLC/LC-MS/MS analysis in presence of NADPH-generating system and NADPH-generating system/SAM; type: ADME, Macaca fascicularis
[6] = Drug metabolism in cynomolgus monkey liver microsomes assessed as formation of 2-mercapto-3-(4-((6-methoxy-1-methyl-1H-benzo[d]imidazol-2-yl)methoxy)phenyl)propanoic acid at 20 uM after 2 to 4 hrs by radio-HPLC/LC-MS/MS analysis in presence of UDPGA, UDPGA/SAM and NADPH-generating system; type: ADME, Macaca fascicularis
Cytochrome P450 2C19 [7] = molecular target: T2, Cytochrome P450 2C19; assay: Activity of human CYP2C19 expressed in microsomes isolated from baculovirus infected insect cell assessed as enzyme-mediated 5-(4-((6-methoxy-1H-benzo[d]imidazol-2-yl)methoxy)benzyl)thiazolidine-2,4-dione formation at 20 uM after 2 hrs by radio-HPLC/LC-MS/MS analysis in presence of NADPH-generating system and NADPH-generating system/SAM; type: ADME; procedure, shortened: as §1
Cytochrome P450 1A2 = molecular target: T3, Cytochrome P450 1A2 (Homo sapiens, UniProt P05177); assay: Activity of human CYP1A2 expressed in microsomes isolated from baculovirus infected insect cell assessed as enzyme-mediated (2S,3S,4S,5R,6R)-3,4,5-trihydroxy-6-(5-(4-((6-methoxy-1-methyl-1H-benzo[d]imidazol-2-yl)methoxy)benzyl)-2,4-dioxothiazolidin-3-yl)tetrahydro-2H-pyran-2-carboxylic acid formation at 20 uM after 2 hrs by radio-HPLC/LC-MS/MS analysis in presence of UDPGA and UDPGA/SAM; type: ADME
T3 sequence (P05177 whole entry): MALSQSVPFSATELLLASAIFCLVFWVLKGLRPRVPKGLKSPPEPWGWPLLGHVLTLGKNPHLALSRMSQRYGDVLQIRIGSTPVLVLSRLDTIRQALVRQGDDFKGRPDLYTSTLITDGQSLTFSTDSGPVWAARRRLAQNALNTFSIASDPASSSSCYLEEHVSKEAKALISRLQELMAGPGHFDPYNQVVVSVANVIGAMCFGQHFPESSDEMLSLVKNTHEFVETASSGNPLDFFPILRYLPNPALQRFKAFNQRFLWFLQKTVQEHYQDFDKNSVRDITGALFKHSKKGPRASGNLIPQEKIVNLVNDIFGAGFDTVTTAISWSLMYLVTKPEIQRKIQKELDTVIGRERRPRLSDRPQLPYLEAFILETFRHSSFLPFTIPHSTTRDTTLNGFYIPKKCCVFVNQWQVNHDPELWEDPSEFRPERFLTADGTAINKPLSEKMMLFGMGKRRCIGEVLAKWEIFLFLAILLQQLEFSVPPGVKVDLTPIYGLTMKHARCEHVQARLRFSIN

In the case of `COc1ccc2nc(COc3ccc(CC(S)C(=O)O)cc3)n(C)c2c1` (centres undefined), the Drug metabolism [1] is reported as “metabolite_detected”.
With `COc1ccc2nc(COc3ccc(C[14CH]4SC(=O)NC4=O)cc3)n(C)c2c1.Cl` (racemic) the Drug metabolism [2] was “metabolite_not_detected”, the Drug metabolism [3] was “metabolite_not_detected” and the Drug metabolism (Cytochrome P450 3A4) was “metabolite_detected”. The Drug metabolism (Cytochrome P450 2C19 [4]) was “metabolite_not_detected”, the Drug metabolism [5] was “metabolite_detected” and the Drug metabolism [6] was “metabolite_detected”. The Drug metabolism (Cytochrome P450 2C19 [7]) was “metabolite_detected” and the Drug metabolism (Cytochrome P450 1A2) was “metabolite_not_detected”.
